Bioassay records (PubChem)
CHO parental Ca: signal in parental CHO cells, OX1R antagonist counter-screen | parental CHO-K1, ATP-induced calcium, Fluo-8 fluorescence | inhibition, % at 5.6 µM | 330,000 compounds, 0.63% hits | AID 463079;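 active = inhibition above that plate's mean sample inhibition plus 3 SD, cut at about 26% in these data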;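 note: 0% = ATP-challenged DMSO wells and 100% = DMSO wells without ATP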
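Material: parental CHO cells / Compound: single nominal dose of 5.6 µM per compound / Signal: Fluo-8 fluorescence / Replicates: singlicate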
TAAR1 antag: antagonists of human TAAR1. Q96RJ0. CHO RD-HGA16 TAAR1, Fluo-8 calcium fluorescence, antagonist. inhibition, % at 3 µM. 360,000 compounds, 1.5% hits. AID 624466;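 active = inhibition above a per-plate cutoff, the mean inhibition of test compounds on that plate plus 3 SD, cut at about 49% in these data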;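 note: 0% = DMSO plus EC80 beta-PEA response and 100% = DMSO alone without agonist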
Target sequence (Q96RJ0 whole entry, looked up): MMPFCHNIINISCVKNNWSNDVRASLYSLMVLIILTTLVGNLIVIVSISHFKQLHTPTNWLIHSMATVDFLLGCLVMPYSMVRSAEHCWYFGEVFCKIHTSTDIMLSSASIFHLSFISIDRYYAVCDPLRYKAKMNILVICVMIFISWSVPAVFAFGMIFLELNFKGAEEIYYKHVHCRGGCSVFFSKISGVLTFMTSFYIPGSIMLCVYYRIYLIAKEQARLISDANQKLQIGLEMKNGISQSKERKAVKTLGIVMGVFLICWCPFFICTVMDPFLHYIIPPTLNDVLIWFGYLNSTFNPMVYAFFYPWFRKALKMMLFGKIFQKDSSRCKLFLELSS
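Material: CHO RD-HGA16 cells bearing hTAAR1; compound dosing: one-point dosing, 3 µM nominal final; schedule: dye loading 75 min at 37 °C, then 30 min room temperature; measured by: calcium fluorescence with Fluo-8; control set: vehicle and agonist controls; replication: n of 1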
TAAR1 ag: human TAAR1 agonism; activation, % at 3 µM; Q96RJ0; CHO RD-HGA16 TAAR1, Fluo-8 calcium fluorescence; vehicle wells 0%, saturating PEA agonist 100%; 360,000 compounds, 0.99% hits;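 active = activation above the mean activation of all test compounds in the run plus 3 SD, cut at about 38% in these data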
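System: CHO RD-HGA16 cells carrying human TAAR1 plus Gα16; Incubation: 17-24 h seeding, 75 min 37 °C dye, 30 min RT; Measured by: Fluo-8 fluorescence, 5 s baseline then 140 s kinetic read; Control set: DMSO and PEA EC100; Replication: single well for each compound.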
OX1R antag-1: antagonists of human orexin 1 receptor (OX1R); O43613; OX1R-expressing cells, FRET antagonist read-out; inhibition, % at 6.6 µM; 330,000 compounds, 1.8% hits; AID 485270; in the data active = inhibition mostly above about 38%, no sharp cut-off; inactive = mostly below about 40%;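 note: 0% = agonist challenge alone and 100% = reference antagonist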
GPR7 antagonist: blocks human GPR7 receptor signaling | P48145 | GPR7-expressing cells, fluorescence antagonist assay | inhibition, % at 4.4 µM | 290,000 compounds, 1.1% hits | AID 1861; in the data active = inhibition above about 16%, passing the limit was not always enough;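 note: cells stimulated with the agonist NPW; 0% = agonist with vehicle and 100% = vehicle without agonist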
Target sequence (P48145 whole entry, looked up): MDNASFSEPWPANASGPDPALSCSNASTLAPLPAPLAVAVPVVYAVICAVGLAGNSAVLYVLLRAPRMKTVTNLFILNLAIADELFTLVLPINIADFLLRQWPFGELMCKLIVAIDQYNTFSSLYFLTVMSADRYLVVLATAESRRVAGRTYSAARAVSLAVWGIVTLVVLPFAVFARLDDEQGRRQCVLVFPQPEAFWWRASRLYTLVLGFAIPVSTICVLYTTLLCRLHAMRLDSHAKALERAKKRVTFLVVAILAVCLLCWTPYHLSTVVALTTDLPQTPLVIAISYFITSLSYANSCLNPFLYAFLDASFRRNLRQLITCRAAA
OX1R antag-2: blocks the human orexin 1 receptor; CHO/OX1R cells, Fluo-8 calcium fluorescence, orexin A; inhibition, % at 5 µM; O43613; 330,000 compounds, 0.43% hits;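 active = inhibition above its plate's threshold, mean inhibition of all tested compounds on the plate plus 3 SD, cut at about 37% in these data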;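 note: 0% = orexin A challenge wells and 100% = SB-334867-A antagonist wells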
* = called active by the depositor; x = not tested or not shown. Hits are enriched below; roughly 4.5% of the tested compounds scored in any of these assays.

SMILES	CHO parental Ca	TAAR1 antag	TAAR1 ag	OX1R antag-1	GPR7 antagonist	OX1R antag-2
O=C(NCc1ccccc1)c1cccc(COc2cc(Cl)ccc2Cl)c1	-21.0	5.5	5.8	48.0	-8.8	-25.4
Cc1cc(=O)n(C)c(=O)n1CCCCCCOc1ccc([N+](=O)[O-])cc1	-4.1	x	x	6.2	-1.2	-11.8
CC1CCCN(CCCNC(=O)C2CCC(CNS(=O)(=O)c3cccc4nsnc34)CC2)C1 (configuration not stated)	-7.4	x	x	48.2*	-5.5	0.9
CCOc1cc(CNC(=O)CCCn2c(=O)c3cccn3c3cccnc32)cc(OCC)c1OCC	-18.5	5.5	2.4	67.9*	-21.2	3.9
CCN(c1cccc(C(F)(F)F)c1)S(=O)(=O)c1ccc2c(c1)CCN2C(=O)C1CC1	65.0*	60.9*	6.0	22.9	-16.4	17.1
CC(CC(=O)Nc1ncc([N+](=O)[O-])s1)c1ccccc1 (configuration not stated)	3.9	13.4	3.5	35.3*	8.6	-11.5
CCN1CCN(C2=C(NS(=O)(=O)c3ccc(C)cc3)C(=O)c3ccccc3C2=O)CC1	-10.8	-2.5	0.3	61.3*	-5.2	-8.0
NC(=O)COC(=O)c1ccc(Oc2ccccc2)cc1	-8.5	9.1	1.6	13.3	-4.0	-9.8
O=C(C(=O)N1CCN(C(=O)C2CCC2)CC1)c1cccc(C(F)(F)F)c1	x	-11.3	0.3	x	x	x
Cc1cccc(Nc2ccccc2C(=O)OCC(=O)NCc2ccco2)c1C	-6.6	0.5	-2.0	20.2	-1.8	-25.2
COC(=O)c1sccc1-c1ccc(C(=O)Nc2ccccc2)o1	-10.2	10.4	11.3	59.2*	8.0	-2.5
Cc1ccc(C(C)C)c(OCCN)c1	-6.1	-1.9	37.9*	0.4	0.4	-0.7
CC(C)c1ccc(NC(=O)Nc2nnc([C@@H]3C[C@H](O)[C@@H](CO)O3)s2)cc1	x	-7.3	2.1	x	x	x
CC1Cc2nc(SCC(=O)N3CCN(c4ccccc4)CC3)n(CCc3ccccc3)c(=O)c2S1 (configuration not stated)	-9.0	52.0*	1.3	14.4	10.3	-22.1
O=C(c1[nH]c(C(F)(F)F)nc1-c1ccccc1)N1CCN(c2ncc(C(F)(F)F)cc2Cl)CC1	x	48.9*	48.5*	x	x	x
Cc1ccc(C(O)c2ncc(-c3ccccc3F)[nH]2)c(C)c1 (configuration not stated)	x	-11.1	2.7	x	x	x
CCc1cccc(OCC(=O)Nc2ccc(C)c(S(=O)(=O)N3CCCCCC3)c2)c1	34.9*	50.1*	3.6	34.2	x	22.4
CCCCN(CC)CCCNC(=O)C1CCN(c2ncnc3c2sc2cccc(F)c23)CC1	-14.9	-18.8	0.8	62.3*	-4.3	-11.2
COc1cccc(/C=C2/SC(=S)N(CCCC(=O)Nc3ccc(O)cc3)C2=O)c1	-9.5	-24.4	-1.4	73.0*	-18.7	10.5
Cc1ccccc1S(=O)(=O)Cc1ccc(C(=O)N2CC(C)CC(C)C2)o1 (configuration not stated)	-10.8	-14.9	42.3*	12.6	-7.0	-35.6
CCOc1ncccc1C(=O)Nc1cc2c(cc1Br)OCCO2	-30.4	-20.8	7.0	39.8*	x	21.6
CCc1nc(N)nc(N)c1-c1ccc(N(C)Cc2ccccc2)c([N+](=O)[O-])c1	x	75.8*	38.7*	x	x	x
COc1ccc(CCNC(=O)CSc2nnc(-c3ccccc3)c3ccccc23)cc1OC	-27.1	-15.5	-2.6	72.7*	-2.5	-13.7
COc1ccc(CCN2CC(C(=O)NCc3cccc(F)c3)CCC2=O)cc1 (configuration not stated)	x	-16.9	-0.1	x	x	x
Cc1ccc2nc(-c3ccc(Cl)cc3)c(Cc3ccccn3)n2c1	x	1.9	7.2	x	x	x
SMILES	CHO parental Ca	TAAR1 antag	TAAR1 ag	OX1R antag-1	GPR7 antagonist	OX1R antag-2
Cc1ccccc1Nc1nc(N)nc(CSc2nnc3sc4ccccc4n23)n1	1.7	2.5	12.3	2.3	-12.2	-18.2
COCOCCn1cc(CN2CCS(=O)(=O)N(Cc3ccc(-c4ccc(F)nc4)cc3)C(CC(C)C)C2=O)nn1 (configuration not stated)	x	40.9	9.5	x	x	x
COc1ccc(NC(=O)C2(C)CCN2C(=O)c2ccc(C(C)(C)C)cc2)cc1OC (configuration not stated)	x	-9.8	0.6	x	x	x
COCC(=O)N1C[C@H]2CON(C)[C@H]2C[C@H]1c1cccc(-c2cc(Cl)cc(Cl)c2)c1	x	-8.6	6.3	x	x	x
O=C(CSc1nnc(-c2cccs2)n1-c1ccccc1)NCc1ccc2c(c1)OCO2	-15.8	15.9	1.3	62.0*	-4.9	-7.1
CC(C)=C(C#N)c1nc2ccccc2s1	49.9*	16.6	13.4	9.5	1.8	74.3*
Oc1ccccc1/C=N/Nc1nn[nH]n1	-14.5	-6.4	0.5	11.5	-10.1	-13.2
CCOC(=O)c1nc(Nc2ccc(Nc3ccccc3)cc2)c2ccccc2n1	x	62.7*	11.1	x	-3.3	x
CCCCCC/C(C)=C1/SC(=S)NC1=O	-5.6	14.7	3.5	45.0*	-6.7	13.6
CCC1CCCCN1S(=O)(=O)c1ccc(S(=O)(=O)N(Cc2cccs2)C2CC2)cc1 (configuration not stated)	24.6	-9.1	0.6	28.7	8.2	54.3*
O=[N+]([O-])c1ccc2ncnc(N3CCN(Cc4ccc5c(c4)OCO5)CC3)c2c1	-3.7	3.4	1.9	56.0*	0.7	-20.2
COC(=O)c1cc(S(=O)(=O)NCC2CCN(CCc3ccc(OC)cc3)CC2)cn1C	-18.3	-8.8	1.8	20.9	-11.2	-24.3
CN(C(=O)c1ccccc1OCc1ccc(Cl)cc1)c1ccccc1	-7.0	-24.8	-0.9	23.3	-1.9	-14.3
COc1cc(/C=C(\C#N)c2nc3ccccc3s2)cc([N+](=O)[O-])c1O	x	1.8	0.7	x	3.2	x
O=C(Nc1ccc(Br)cc1)c1cccc(N2C(=O)C3C4CCC(C4)C3C2=O)c1 (configuration not stated)	-8.1	48.8*	22.0	19.2	-13.4	-11.2
Cc1nc(N)sc1C(=O)N/N=C/c1ccccc1[N+](=O)[O-]	-10.0	3.2	8.7	31.0	8.2	-14.9
CC(=O)c1ccccc1Oc1nc(CN2CCOCC2)nc2scc(-c3cccs3)c12	-22.9	11.7	-0.4	44.1*	3.2	12.3
COc1ccccc1/C=C/C(=O)Nc1cccc(C(C)=O)c1	-20.5	14.0	7.2	60.2*	-2.8	0.2
O=[N+]([O-])c1ccc(Cl)cc1Sc1nc2ccccc2o1	-18.7	-13.2	-1.5	16.8	7.6	-34.0
C/C(C/C(C)=C1/SC(=S)NC1=O)=C1\SC(=S)NC1=O	x	6.1	1.2	x	-1.7	x
COc1cc(NC(=O)c2cc3ccccc3o2)c(OC)cc1Br	-20.7	1.6	9.1	25.1	-0.1	-15.0
